Experimental data from different studies.
Each line is one published result; the experiments were not run side by side. In brackets after ≈: the same amount, converted by molar mass.

| SMILES | test | system | setting | endpoint | result |
| --- | --- | --- | --- | --- | --- |
| Clc1ccc(CSc2nnc(-c3ccccn3)n2Cc2ccco2)cc1Cl | – | aqueous buffer | pH 7.4 | solubility | 0.14 µg/mL (≈ 0.335 µM) |
| CC(=O)N[C@@H](CC(N)=O)C(=O)N[C@@H](CC(N)=O)C(=O)N[C@@H](CC(C)C)C(=O)N[C@H]1CSSC[C@@H](C(=O)N[C@H](C(N)=O)[C@@H](C)O)NC(=O)[C@H](CCCNC(=N)N)NC(=O)[C@H](Cc2c[nH]cn2)NC(=O)[C@H](Cc2cccc3ccccc23)NC(=O)CNC(=O)[C@H](Cc2c[nH]c3ccccc23)NC(=O)[C@H](CC(=O)O)NC(=O)[C@H](CCC(N)=O)NC(=O)[C@H](Cc2c[nH]c3ccccc23)NC(=O)[C@H](C(C)C)NC1=O | – | PBS | pH 7.4 | solubility | 270 µg/mL (≈ 137 µM) |
| C#Cc1ccc2c(c1)C(c1ccccn1)=NCc1c(-c3cnco3)ncn1-2 | – | water | 90 min, 37 °C | kinetic solubility | 517 µg/mL |
| O=C1C=C(N(Cc2ccc(Cl)nc2)CC(F)F)CO1 | – | water | pH 4 | solubility | 3200 µg/mL (≈ 11100 µM) |
| OC(c1ccc(F)cc1)C(F)(F)CCN1CCC(O)(c2ccc(Cl)cc2)CC1 (racemic) | – | PBS | 2 h, pH 7.4, 25 °C | kinetic solubility | 3.4 µM |
| CC(C)CCC[C@@H](C)[C@H]1CC[C@H]2[C@@H]3CC=C4C[C@@H](OCCCNC(=O)CCC(=O)NCCCC[C@H](NC(=O)[C@H]5CCCN5C(=O)[C@H](CCC(=O)O)NC(=O)[C@H](C)NC(=O)[C@@H](NC(=O)C[C@H](O)[C@H](CC(C)C)NC(=O)[C@H](CC(N)=O)NC(=O)[C@@H](NC(=O)[C@@H](N)CCC(=O)O)C(C)C)C(C)C)C(N)=O)CC[C@]4(C)[C@H]3CC[C@]12C | – | aqueous buffer | pH 6.5 | thermodynamic solubility | > 3000 µg/mL |
| CC[C@H](C)[C@H](NC(=O)[C@H](CO)NC(=O)[C@H](CCCNC(=N)N)NC(C)=O)C(=O)N[C@H]1CSSC[C@@H](C(=O)N[C@H](C(N)=O)[C@@H](C)O)NC(=O)[C@H](CCCNC(=N)N)NC(=O)[C@H](Cc2cnc[nH]2)NC(=O)[C@H](C)NC(=O)CNC(=O)[C@H](Cc2c[nH]c3ccccc23)NC(=O)[C@H](CC(=O)O)NC(=O)[C@H](CCC(N)=O)NC(=O)[C@H](Cc2ccc(O)cc2)NC(=O)[C@H](C(C)C)NC1=O | – | PBS | pH 7.4 | solubility | 2840 µg/mL (≈ 1550 µM) |
| CCCc1ccc(-c2ccc([C@@H](CO)C(=O)N[C@H](C)c3ccccc3)cc2)cc1 | – | PBS | pH 7.4 | kinetic solubility | < 1 µM |
| CC[C@H](C)[C@H](NC(=O)[C@H](CO)NC(=O)[C@H](CCCNC(=N)N)NC(C)=O)C(=O)N[C@H]1CSSC[C@@H](C(=O)N[C@H](C(N)=O)[C@@H](C)O)NC(=O)[C@H](CCCNC(=N)N)NC(=O)[C@H](Cc2c[nH]cn2)NC(=O)[C@H](Cc2cccc3ccccc23)NC(=O)CNC(=O)[C@H](Cc2c[nH]c3ccccc23)NC(=O)[C@H](CC(=O)O)NC(=O)[C@H](CCC(N)=O)NC(=O)[C@H](Cc2c[nH]c3ccccc23)NC(=O)[C@H](C(C)C)NC1=O | – | PBS | pH 7.4 | solubility | 390 µg/mL (≈ 197 µM) |
| Nc1ncc(-c2nc(N3CCOCC3)nc(N3CCOCC3)n2)c(C(F)F)n1 | shake flask | FaSSIF | 24 h | thermodynamic solubility | 7.6 µM |
